Laboratory results: ChEMBL document CHEMBL1133747, “A rational approach to the design and synthesis of a new bradykinin B(1) receptor antagonist” (J Med Chem, 2000)
Active and inactive are the calls of the source. The rule behind the calls is not given here. Square brackets hold non-standard residues; d marks the D form. Peptide text beside a SMILES is read from it. ξ: configuration not given here. Oic(3aξ,7aξ) = O=C(O)[C@@H]1CC2CCCCC2N1; Tic = O=C(O)[C@@H]1Cc2ccccc2CN1; Aun = NCCCCCCCCCCC(=O)O

Experiments:
Homo sapiens = species on record: Homo sapiens; assay: Competitive inhibition of the contraction of the human umbilical vein induced by the potent B1 receptor agonist [des-Arg10]-kallidin; type: functional; conditions: read-out: pA2 (converted)
Procedure, shortened: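 Human umbilical vein rings (3-4 mm) incubated overnight at 37 °C in Krebs (B1 induction), then set in organ baths at 37 °C, 95% O2/5% CO2, stretched to 1 g. Antagonist or vehicle 15 min before [des-Arg10]-kallidin concentration-response curve (one per ring), expressed as % of 1 µM U46619 maximal contraction.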

B1 bradykinin receptor = target: T1, B1 bradykinin receptor (Homo sapiens, UniProt P46663); assay: Binding affinity towards human cloned B1 receptor was determined using [3H][des-Arg10-Leu9]-kallidin as radioligand
T1 sequence (P46663 whole entry): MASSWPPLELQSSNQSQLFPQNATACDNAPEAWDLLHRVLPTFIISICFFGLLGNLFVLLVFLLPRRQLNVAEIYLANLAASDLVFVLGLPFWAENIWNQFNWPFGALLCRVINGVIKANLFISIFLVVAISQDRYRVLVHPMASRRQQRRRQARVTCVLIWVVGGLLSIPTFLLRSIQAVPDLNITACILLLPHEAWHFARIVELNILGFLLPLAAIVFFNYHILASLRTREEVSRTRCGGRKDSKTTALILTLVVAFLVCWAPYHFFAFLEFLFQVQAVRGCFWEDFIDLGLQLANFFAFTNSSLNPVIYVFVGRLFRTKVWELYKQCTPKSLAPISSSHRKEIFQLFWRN

B2 bradykinin receptor = target: T2, B2 bradykinin receptor (Homo sapiens, UniProt P30411); assay: Binding affinity towards human cloned B2 receptor was determined using [3H]BK as radioligand
T2 sequence (P30411 whole entry): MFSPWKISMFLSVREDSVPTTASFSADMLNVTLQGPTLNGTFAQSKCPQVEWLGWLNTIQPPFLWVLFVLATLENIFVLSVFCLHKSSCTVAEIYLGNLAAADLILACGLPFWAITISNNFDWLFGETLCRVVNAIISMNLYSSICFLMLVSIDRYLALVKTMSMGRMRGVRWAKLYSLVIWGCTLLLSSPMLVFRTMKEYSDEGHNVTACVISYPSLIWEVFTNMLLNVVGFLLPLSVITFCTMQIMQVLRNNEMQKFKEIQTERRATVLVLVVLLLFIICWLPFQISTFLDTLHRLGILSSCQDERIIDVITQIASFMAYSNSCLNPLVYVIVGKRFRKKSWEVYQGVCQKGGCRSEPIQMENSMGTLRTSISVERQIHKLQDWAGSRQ

[1] = target: T3, B2 bradykinin receptor (Homo sapiens) (UniProt P30411); assay: Binding affinity towards human cloned B2 receptor was determined using [3H]BK as radioligand; Inactive
T3 sequence (whole entry): T2 sequence (P30411 whole entry)

[2] = target: T4, B1 bradykinin receptor (Homo sapiens) (UniProt P46663); assay: Binding affinity towards human cloned B1 receptor was determined using [3H][des-Arg10-Leu9]-kallidin as radioligand; No significant affinity at 10 uM
T4 sequence (whole entry): T1 sequence (P46663 whole entry)

Rattus norvegicus = species on record: Rattus norvegicus; assay: Compound was tested for antagonist activity on rat ileum longitudinal smooth muscle; type: functional; conditions: read-out: pA2 (converted)
[3] = target: T4, B1 bradykinin receptor (Homo sapiens); assay: Binding affinity towards human cloned B1 receptor was determined using [3H][des-Arg10-Leu9]-kallidin as radioligand; No significant affinity at 10E-5 M

NA [1]	NS [2]	Compound	other results
–	–	NCCCC[C@H](N)C(=O)N[C@@H](CCCN=C(N)N)C(=O)N1CCC2(CC1)C(=O)N(CC(=O)N[C@@H](CO)C(=O)N[C@@H]1CSc3ccccc3N(CC(=O)O)C1=O)CN2CCc1ccccc1	Kb (Homo sapiens): 794 nM; Ki (B1 bradykinin receptor): 24.1 nM; Ki (B2 bradykinin receptor): 11.9 µM
inactive	–	C[C@@H](O)[C@H](NC(=O)CN1CN(CCc2ccccc2)C2(CCN(C(=O)[C@H](CCCN=C(N)N)NC(=O)[C@@H](N)CCCCN)CC2)C1=O)C(=O)N[C@@H]1CSc2ccccc2N(CC(=O)O)C1=O	–
inactive	inactive	C[C@H](NC(=O)[C@@H](N)CCCCN)C(=O)N1CCC2(CC1)C(=O)N(CC(=O)N[C@@H](CO)C(=O)N[C@@H]1CSc3ccccc3N(CC(=O)O)C1=O)CN2CCc1ccccc1	–
inactive	–	NCCCC[C@H](N)C(=O)N[C@@H](CCCN=C(N)N)C(=O)N1CCC2(CC1)CN(CC(=O)N[C@@H]1CSc3ccccc3N(CC(=O)O)C1=O)C(=O)N2CCc1ccccc1	–
inactive	inactive	N=C(N)NCCCC(NC(=O)C1CCNCC1)C(=O)N1CCC2(CC1)C(=O)N(CC(=O)NC(CO)C(=O)N[C@@H]1CSc3ccccc3N(CC(=O)O)C1=O)CN2CCc1ccccc1 (stereo partly specified)	–
inactive	inactive	C[C@H](N)C(=O)N[C@@H](CCCN=C(N)N)C(=O)N1CCC2(CC1)C(=O)N(CC(=O)N[C@@H](CO)C(=O)N[C@@H]1CSc3ccccc3N(CC(=O)O)C1=O)CN2CCc1ccccc1	–
–	–	NC(N)=NCCC[C@H](NC(=O)[C@@H](N)CCCN=C(N)N)C(=O)NCCCCCCCCCCC(=O)N[C@@H](CO)C(=O)N1Cc2ccccc2C[C@H]1C(=O)N1C2CCCCC2C[C@H]1C(=O)O (stereo partly specified) (H-RR[Aun]S[Tic][Oic(3aξ,7aξ)]-OH)	Kb (Rattus norvegicus): 79.4 nM
inactive	–	NCCCC[C@H](N)C(=O)N[C@@H](CCCN=C(N)N)C(=O)N1CCC2(CC1)C(=O)N(CC(=O)N[C@@H](CO)C(=O)N[C@@H]1CSc3ccccc3N(CC(=O)O)C1=O)CN2CCC1Cc2ccccc2C1	NS [3]: inactive
inactive	–	C[C@H](NC(=O)CN1CN(CCc2ccccc2)C2(CCN(C(=O)[C@H](CCCN=C(N)N)NC(=O)[C@@H](N)CCCCN)CC2)C1=O)C(=O)N[C@@H]1CSc2ccccc2N(CC(=O)O)C1=O	–
inactive	inactive	N=C(N)NCCCCC(=O)NC(CCCNC(=N)N)C(=O)N1CCC2(CC1)C(=O)N(CC(=O)NC(CO)C(=O)N[C@@H]1CSc3ccccc3N(CC(=O)O)C1=O)CN2CCc1ccccc1 (stereo partly specified)	–
inactive	–	NCCCC[C@H](N)C(=O)N[C@@H](CCCN=C(N)N)C(=O)N1CCC2(CC1)C(=O)N(CC(=O)N[C@@H](CO)C(=O)N[C@@H]1CSc3ccccc3N(CC(=O)O)C1=O)CN2c1ccccc1	NS [3]: inactive
inactive	inactive	NCc1ccc(C(=O)NC(CCCN=C(N)N)C(=O)N2CCC3(CC2)C(=O)N(CC(=O)NC(CO)C(=O)N[C@@H]2CSc4ccccc4N(CC(=O)O)C2=O)CN3CCc2ccccc2)cc1 (stereo partly specified)	–
